Reference: ChEMBL document CHEMBL4351015, “Design, synthesis and biological evaluation of 3-(imidazo[1,2-a]pyrazin-3-ylethynyl)-2-methylbenzamides as potent and selective pan-tropomyosin receptor kinase (TRK) inhibitors” (Eur J Med Chem, 2019)
Activity calls are given as the source filed them. No cut-off for these calls is given here.

What was measured:
[1] = target: Tyrosine-protein kinase ABL1 (Homo sapiens, UniProt P00519); experiment: Inhibition of recombinant full length human His-tagged ABL1 expressed in baculovirus infected insect cells using tyr 02 as substrate incubated for 2 hr by Z'-Lyte assay
[2] = target: High affinity nerve growth factor receptor (Homo sapiens, UniProt P04629); experiment: Inhibition of recombinant human His-tagged TrkA catalytic domain (441 to 796 residues) expressed in baculovirus expression system using tyr 01 as substrate incubated for 1 hr by Z'-Lyte assay
[3] = target: BDNF/NT-3 growth factors receptor (Homo sapiens, UniProt Q16620); experiment: Inhibition of recombinant human His-tagged TrkB catalytic domain (526 to 838 residues) expressed in baculovirus expression system using tyr 01 as substrate incubated for 1 hr by Z'-Lyte assay
SH-SY5Y [4] = experiment: Antiproliferative activity against human SH-SY5Y cells transfected with TrkB (unknown origin) assessed as reduction in cell viability incubated for 72 hrs by CCK8 assay; format: functional, cell-based
Outline: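 SH-SY5Y-TrkB cells (SH-SY5Y stably transfected with pRP-TrkB, kept under 0.5 µg/ml puromycin in 1:1 MEM/F-12 with 10% FBS) seeded at 1500-3000/well, left overnight. Compounds 0.000457–3 µM were then added with or without BDNF 10 ng/ml for 72 h. Read-out by CCK8. IC50 came from concentration-response curve fitting, reported as mean ± SD from at least three independent experiments.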

SH-SY5Y [5] = experiment: Neurotoxicity in human SH-SY5Y cells assessed as reduction in cell viability incubated for 72 hrs by CCK8 assay; format: toxicity, cell-based
[6] = target: NT-3 growth factor receptor (Homo sapiens, UniProt Q16288); experiment: Inhibition of recombinant human His-tagged TrkC cytoplasmic domain (510 to 825 residues) expressed in baculovirus using tyr 01 as substrate incubated for 1 hr by Z'-Lyte assay
Sequence of NT-3 growth factor receptor (Q16288 whole entry, the tested form may be a part): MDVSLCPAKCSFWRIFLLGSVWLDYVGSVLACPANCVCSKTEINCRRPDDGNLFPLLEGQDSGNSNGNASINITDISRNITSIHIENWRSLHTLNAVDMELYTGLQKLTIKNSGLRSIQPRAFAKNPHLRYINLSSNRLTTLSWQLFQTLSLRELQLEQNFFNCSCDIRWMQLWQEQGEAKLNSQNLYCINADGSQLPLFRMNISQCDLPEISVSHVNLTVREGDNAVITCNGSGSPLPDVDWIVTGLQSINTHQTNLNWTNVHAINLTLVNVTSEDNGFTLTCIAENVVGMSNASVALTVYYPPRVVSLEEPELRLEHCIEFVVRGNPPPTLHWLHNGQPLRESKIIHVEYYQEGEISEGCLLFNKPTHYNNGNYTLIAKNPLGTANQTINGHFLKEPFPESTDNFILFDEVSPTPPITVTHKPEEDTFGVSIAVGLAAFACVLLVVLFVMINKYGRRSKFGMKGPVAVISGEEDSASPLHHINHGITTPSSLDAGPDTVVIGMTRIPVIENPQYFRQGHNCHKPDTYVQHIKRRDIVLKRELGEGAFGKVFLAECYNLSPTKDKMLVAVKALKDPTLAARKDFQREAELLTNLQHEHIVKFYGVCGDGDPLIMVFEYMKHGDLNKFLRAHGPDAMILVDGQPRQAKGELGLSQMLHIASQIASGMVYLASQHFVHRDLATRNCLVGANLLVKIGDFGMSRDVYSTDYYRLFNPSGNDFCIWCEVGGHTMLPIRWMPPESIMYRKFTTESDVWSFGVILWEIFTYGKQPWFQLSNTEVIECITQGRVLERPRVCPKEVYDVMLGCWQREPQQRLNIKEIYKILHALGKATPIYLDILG

Sequence of High affinity nerve growth factor receptor (P04629 whole entry, the tested form may be a part): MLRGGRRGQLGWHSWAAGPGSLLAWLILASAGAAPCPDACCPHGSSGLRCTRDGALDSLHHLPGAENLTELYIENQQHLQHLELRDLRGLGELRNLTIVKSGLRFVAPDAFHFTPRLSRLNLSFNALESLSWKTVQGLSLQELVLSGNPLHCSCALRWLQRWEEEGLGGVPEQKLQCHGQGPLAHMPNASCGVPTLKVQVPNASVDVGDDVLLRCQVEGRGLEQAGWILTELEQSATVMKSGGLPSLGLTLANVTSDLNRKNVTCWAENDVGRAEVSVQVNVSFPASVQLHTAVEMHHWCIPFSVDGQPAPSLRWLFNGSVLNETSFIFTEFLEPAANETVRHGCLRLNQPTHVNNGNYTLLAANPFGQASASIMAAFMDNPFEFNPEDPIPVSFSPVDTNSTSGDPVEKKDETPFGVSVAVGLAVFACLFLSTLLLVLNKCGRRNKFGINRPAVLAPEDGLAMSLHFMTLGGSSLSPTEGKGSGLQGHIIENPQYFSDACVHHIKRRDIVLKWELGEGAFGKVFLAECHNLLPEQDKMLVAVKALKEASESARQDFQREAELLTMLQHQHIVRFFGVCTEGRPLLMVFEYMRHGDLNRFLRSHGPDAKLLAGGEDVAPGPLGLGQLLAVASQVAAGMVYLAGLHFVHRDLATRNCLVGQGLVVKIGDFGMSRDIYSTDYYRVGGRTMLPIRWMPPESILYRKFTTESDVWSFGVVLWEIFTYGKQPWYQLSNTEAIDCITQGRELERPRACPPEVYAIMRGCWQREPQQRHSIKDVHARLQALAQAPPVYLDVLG
Sequence of Tyrosine-protein kinase ABL1 (P00519 whole entry, the tested form may be a part): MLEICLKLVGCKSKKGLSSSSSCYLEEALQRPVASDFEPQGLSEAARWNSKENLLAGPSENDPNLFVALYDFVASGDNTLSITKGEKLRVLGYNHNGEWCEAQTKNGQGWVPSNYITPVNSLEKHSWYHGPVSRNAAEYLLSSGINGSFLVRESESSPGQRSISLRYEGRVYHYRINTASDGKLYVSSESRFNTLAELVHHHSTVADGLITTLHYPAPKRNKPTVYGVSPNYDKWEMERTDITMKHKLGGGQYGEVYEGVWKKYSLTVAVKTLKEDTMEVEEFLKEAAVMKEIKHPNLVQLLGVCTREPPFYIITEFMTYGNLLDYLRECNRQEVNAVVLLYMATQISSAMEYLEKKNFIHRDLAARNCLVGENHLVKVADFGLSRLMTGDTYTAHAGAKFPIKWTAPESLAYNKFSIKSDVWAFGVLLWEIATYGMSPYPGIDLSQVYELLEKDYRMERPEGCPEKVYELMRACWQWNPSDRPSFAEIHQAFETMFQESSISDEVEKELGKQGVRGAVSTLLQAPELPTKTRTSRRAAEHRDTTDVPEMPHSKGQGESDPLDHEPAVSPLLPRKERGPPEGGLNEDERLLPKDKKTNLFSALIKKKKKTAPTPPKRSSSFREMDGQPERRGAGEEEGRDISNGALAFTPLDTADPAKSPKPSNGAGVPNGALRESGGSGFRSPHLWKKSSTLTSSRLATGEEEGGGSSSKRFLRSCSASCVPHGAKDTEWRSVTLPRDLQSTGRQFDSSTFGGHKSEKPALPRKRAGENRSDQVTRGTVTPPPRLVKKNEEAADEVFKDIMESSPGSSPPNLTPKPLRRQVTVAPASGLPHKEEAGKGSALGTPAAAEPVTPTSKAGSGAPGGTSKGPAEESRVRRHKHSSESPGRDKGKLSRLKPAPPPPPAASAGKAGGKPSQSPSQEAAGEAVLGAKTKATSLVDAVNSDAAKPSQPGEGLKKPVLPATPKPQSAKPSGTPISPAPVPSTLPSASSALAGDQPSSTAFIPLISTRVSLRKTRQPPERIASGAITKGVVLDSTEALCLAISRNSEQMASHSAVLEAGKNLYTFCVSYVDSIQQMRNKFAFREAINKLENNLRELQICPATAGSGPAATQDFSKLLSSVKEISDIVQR
Sequence of BDNF/NT-3 growth factors receptor (Q16620 whole entry, the tested form may be a part): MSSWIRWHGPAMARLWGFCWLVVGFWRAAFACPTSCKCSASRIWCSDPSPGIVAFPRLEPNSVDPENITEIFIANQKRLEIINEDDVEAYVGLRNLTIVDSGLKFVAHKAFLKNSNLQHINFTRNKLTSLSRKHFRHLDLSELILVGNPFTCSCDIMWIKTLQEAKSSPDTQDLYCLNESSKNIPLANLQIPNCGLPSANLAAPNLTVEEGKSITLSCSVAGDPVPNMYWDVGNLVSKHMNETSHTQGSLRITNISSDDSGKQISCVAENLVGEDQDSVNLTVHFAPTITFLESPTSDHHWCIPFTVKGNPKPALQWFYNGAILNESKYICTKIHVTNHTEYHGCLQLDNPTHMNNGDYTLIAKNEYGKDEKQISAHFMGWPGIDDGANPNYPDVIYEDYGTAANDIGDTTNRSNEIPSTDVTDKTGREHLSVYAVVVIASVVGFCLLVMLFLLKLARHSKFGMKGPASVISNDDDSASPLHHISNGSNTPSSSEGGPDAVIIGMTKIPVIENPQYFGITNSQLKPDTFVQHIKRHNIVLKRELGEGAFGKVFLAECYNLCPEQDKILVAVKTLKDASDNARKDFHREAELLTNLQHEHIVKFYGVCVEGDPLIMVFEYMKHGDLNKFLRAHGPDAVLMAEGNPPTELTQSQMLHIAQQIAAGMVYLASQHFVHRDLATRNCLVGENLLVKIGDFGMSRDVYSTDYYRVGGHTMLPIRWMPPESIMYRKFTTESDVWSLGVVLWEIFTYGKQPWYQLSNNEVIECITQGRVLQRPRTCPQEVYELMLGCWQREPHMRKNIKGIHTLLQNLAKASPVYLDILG

IC50 [1] [µM]	IC50 [2] [µM]	IC50 [3] [µM]	IC50 [6] [µM]	Structure (SMILES)	Activity (SH-SY5Y [4])	Activity (SH-SY5Y [5])
0.449	0.132	0.178		Cc1cc(C#Cc2cnc3cnccn23)cc(C(=O)Nc2cc(CN3CCN(C)CC3)cc(C(F)(F)F)c2)c1		
> 1	0.0174	0.0413		Cc1cc(CN2CCN(C)CC2)cc(NC(=O)c2cccc(C#Cc3cnc4cnc(-c5ccc(N)cc5)cn34)c2C)c1		
	0.00824	0.00937		Cc1ccc(C(=O)Nc2cc(CN3CCN(C)CC3)cc(C(F)(F)F)c2)cc1C#Cc1cnc2cnccn12		
> 1				O=C(Nc1cnn2ccc(N3CCC[C@@H]3c3cc(F)ccc3F)nc12)N1CC[C@H](O)C1 [LAROTRECTINIB]	Active	Non-Toxic
> 1	0.0398	0.0383		Cc1c(C#Cc2cnc3cnccn23)cccc1C(=O)Nc1cc(CN2CCN(C)CC2)cc(C(F)(F)F)c1		
0.0333	0.0416	0.0439		CN1CCN(Cc2cc(NC(=O)c3cccc(C#Cc4cnc5cnccn45)c3)cc(C(F)(F)F)c2)CC1		
> 1	> 1	> 1		COc1c(C#Cc2cnc3cnccn23)cccc1C(=O)Nc1cc(CN2CCN(C)CC2)cc(C(F)(F)F)c1		
> 1	0.0288	0.0435		Cc1c(C#Cc2cnc3cnc(-c4ccncc4)cn23)cccc1C(=O)Nc1cc(CN2CCN(C)CC2)cc(C(F)(F)F)c1		
> 1	> 1	> 1	> 1	CCCc1c(C#Cc2cnc3cnccn23)cccc1C(=O)Nc1cc(CN2CCN(C)CC2)cc(C(F)(F)F)c1		
